Only some compounds are listed: those with a hit (about 3.5% of all), similar ones and a draw of the others.
MrgX1 agonist = human MrgX1 receptor agonism, primary screen; MrgX1-HEK293 cells, Fluo-4 calcium fluorescence, agonist mode; stronger effect = higher value; B-score at 10 µM; Q96LB2; hit rate 0.44% among 310,000; AID 588627;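 active = calcium response B-score plate-corrected fluorescence ratio at least 3 library SD, with starting fluorescence B-score inside 5 SD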
Target sequence (Q96LB2 whole entry, looked up): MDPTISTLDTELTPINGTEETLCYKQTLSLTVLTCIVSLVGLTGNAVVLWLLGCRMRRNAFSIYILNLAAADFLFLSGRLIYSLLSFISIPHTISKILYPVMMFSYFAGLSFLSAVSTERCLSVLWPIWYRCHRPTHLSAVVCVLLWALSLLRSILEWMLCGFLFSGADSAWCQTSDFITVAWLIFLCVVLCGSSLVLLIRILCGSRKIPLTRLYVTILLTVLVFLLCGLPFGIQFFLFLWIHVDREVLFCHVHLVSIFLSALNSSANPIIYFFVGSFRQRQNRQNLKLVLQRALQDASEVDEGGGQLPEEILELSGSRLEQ
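Material: MrgX1-expressing HEK293 cells; input: 15,000 cells per well; doses: test compound given as first of three sequential additions; schedule: overnight plating before 1 h dye loading; technique: Fluo-4 NW calcium-flux fluorescence, kinetic read; evaluation: baseline-normalised fluorescence change ratio, B-scored; control set: plate-wise positive and negative controls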
MrgX1 allo act = human MrgX1 positive allosteric modulation, primary screen; hit rate 0.63% among 310,000; Q96LB2; AID 588675; B-score at 10 µM; MrgX1-HEK293, Fluo-4 calcium flux, FDSS; stronger effect = higher value;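 active = plate-corrected calcium response at least 3 library SD above typical, normal starting fluorescence, not activating the receptor alone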;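 also: compound read alongside a low EC10 to EC30 dose of BAM8-22 agonist; peak minus trough fluorescence over baseline measured at the second addition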
RGS4 pot = potentiators or activators of RGS4; HEK293 M3R/inducible RGS4, carbachol calcium flux Fluo4; stronger effect = lower value; B-score at 10 µM; hit rate 0.92% among 310,000; AID 463111;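 active = B-score of the integrated calcium signal more than 4 SD below the library mean, with starting fluorescence not abnormally high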;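 also: negative B-score means reduced calcium response which marks RGS4 activation or potentiation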
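Assay system: Inducible-RGS4 HEK293 cells carrying M3 receptor | Schedule: Compound preincubation 20 min at room temperature before agonist | Signal: Kinetic calcium fluorescence imaging with Fluo4-AM dye, 2 µM | Read-out basis: B score from integrated fluorescence ratio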
RGS4 inh = human RGS4 inhibition. hit rate 0.45% among 310,000. HEK293 M3R/RGS4 inducible, Fluo-4 calcium flux; stronger effect = higher value; triggered by carbachol at its EC20. P49798. B-score at 10 µM;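 active = B-score, a plate-corrected calcium signal, over three deviations above library mean, with baseline fluorescence within five deviations of library mean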;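 also: RGS4 expression induced by doxycycline in cells with stable M3 receptor; B-score is computed from the integrated fluorescence ratio over baseline after carbachol; higher B-score means a larger calcium signal and so more RGS4 inhibition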
Target sequence (P49798 whole entry, looked up): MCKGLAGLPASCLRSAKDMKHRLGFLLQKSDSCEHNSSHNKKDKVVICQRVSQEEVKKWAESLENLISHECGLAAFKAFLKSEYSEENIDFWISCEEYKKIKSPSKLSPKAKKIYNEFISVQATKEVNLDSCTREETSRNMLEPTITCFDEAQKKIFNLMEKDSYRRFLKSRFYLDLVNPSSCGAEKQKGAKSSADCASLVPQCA
MrgX1 antagonist = antagonists of human MrgX1 receptor; hit rate 1.3% among 310,000; AID 588676; B-score at 10 µM; MRGX1-HEK293 calcium flux, Fluo-4, BAM8-22 antagonism; stronger effect = lower value; Q96LB2;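 active = calcium-response B-score plate-corrected more than 3 library SD below zero, starting fluorescence within 5 deviations, no agonist response on first addition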;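 also: peak minus trough fluorescence over baseline after final BAM8-22 challenge near maximal dose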
MrgX1 ant reconf = confirmation of human MrgX1 receptor antagonists; shares compounds with MrgX1 antagonist; MrgX1-HEK293, BAM8-22 calcium flux, Fluo-4; stronger effect = lower value; AID 602420; remaining BAM8-22 calcium response % of control (stronger effect = lower value), % at 10 µM; hit rate 19% among 2,300;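 active = remaining agonist calcium response no higher than 100% minus 3 SD of agonist-only control wells, with starting fluorescence near control levels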;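 also: agonist BAM8-22 given at a near maximal EC90 to ECmax level; peak minus minimum fluorescence divided by baseline after agonist addition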
HEK293 Ca flux = MrgX1 antagonist counter-screen hit in parental HEK293 cells. shares compounds with MrgX1 antagonist. Fluo-4 calcium fluorescence, FDSS. fluorescence ratio F(max-min)/F0 at 10 µM. hit rate 2% among 4,000;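 active = duplicate-averaged calcium fluorescence ratio at least three times the standard deviation of buffer wells, a nonspecific response in parental cells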
HEK293 Ca counter = activity in parental HEK293 cells without MrgX1; parental HEK293 calcium flux, Fluo-4 fluorescence ratio; stronger effect = higher value; shares compounds with MrgX1 antagonist; fluorescence ratio F(max-min)/F0 at 10 µM; hit rate 0.4% among 4,000;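 active = calcium fluorescence ratio, averaged over duplicates, at least 3 SD of the buffer-well ratio, meaning a nonspecific response in receptor-free cells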;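 also: untransfected parental HEK293 lacking MrgX1 used as counterscreen for MrgX1 allosteric activators; fluorescence change taken during the second addition on a kinetic imager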
HEK293 Ca cntr2 = activity in parental HEK293 cells lacking MrgX1 receptor. shares compounds with MrgX1 antagonist. Fluo-4 calcium fluorescence (FDSS); stronger effect = higher value. fluorescence ratio F(max-min)/F0 at 10 µM. hit rate 8.7% among 4,000;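 active = calcium fluorescence ratio at least three times the spread of buffer wells, meaning a non-specific response in parental cells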
Of the large screens only hits and unclear results are named; the others gave an inactive call (follow-up assays come after a bar, where shown).

CN1/C(=C\C(=S)NC(=O)c2cccc(Br)c2)C(C)(C)c2ccccc21	none
O=C(NCCN1CCOCC1)c1ccccc1N1C(=O)[C@@H]2Cc3c([nH]c4ccccc34)C(c3ccccc3)N2C1=O (some centres not stated)	MrgX1 antagonist -6.8 | MrgX1 ant reconf inactive | HEK293 Ca flux inactive | HEK293 Ca counter inactive | HEK293 Ca cntr2 inactive
c1ccc(COc2ccc(OCCN3CCCC3)cc2)cc1	none
COc1ccc(OC)c(C(C)NC(=O)c2ccc(Br)cc2)c1 (configuration not stated)	none
CCOC(=O)c1ccccc1NC(=O)c1cn(-c2ccc(C)c(C)c2)c(=O)c2ccccc12	none
CCN(CCS(=O)(=O)c1ccc(Cl)cc1)C(=O)Nc1ccc(Cl)cc1	none
CC1=C(C)CC2(SC1)C(=O)N(c1ccccc1)N=C2N (configuration not stated)	none
O=[N+]([O-])c1ccc(-n2nncc2-c2ccccc2)cc1	none
COc1ccc(NC(=O)c2sc3nc(C)nc(N4CCN(c5ccccn5)CC4)c3c2C)cc1Cl	none
S=c1nc(-c2ccccc2Br)[nH][nH]1	MrgX1 antagonist -6.1 | MrgX1 ant reconf inactive | HEK293 Ca flux inactive | HEK293 Ca counter inactive | HEK293 Ca cntr2 inactive
COc1cccc(C(=O)Nc2cccc(C(C)=O)c2)c1	MrgX1 antagonist -8 | MrgX1 ant reconf inactive | HEK293 Ca flux inactive | HEK293 Ca counter inactive | HEK293 Ca cntr2 inactive
O=C(O)C1=C(C(=O)N2CCN(C(=O)c3ccco3)CC2)CCCC1	MrgX1 antagonist -5.6 | MrgX1 ant reconf inactive | HEK293 Ca flux inactive | HEK293 Ca counter inactive | HEK293 Ca cntr2 inactive
Nc1nnnn1/N=C/c1cc(Cl)ccc1O	none
Cc1nc2nc(C)c(CCC(=O)N3CCOCC3)c(C)n2n1	MrgX1 antagonist -5.3 | MrgX1 ant reconf inactive | HEK293 Ca flux inactive | HEK293 Ca counter inactive | HEK293 Ca cntr2 68
Cc1ccccc1OCC(=O)Nc1nnc(COc2ccccc2)s1	MrgX1 antagonist -8.18 | MrgX1 ant reconf inactive | HEK293 Ca flux inactive | HEK293 Ca counter inactive | HEK293 Ca cntr2 inactive
CCOC(=O)c1cc2occc2n1CCCN1C(=O)c2ccccc2C1=O	MrgX1 antagonist -6.14 | MrgX1 ant reconf inactive | HEK293 Ca flux inactive | HEK293 Ca counter inactive | HEK293 Ca cntr2 inactive
CC1(C)CC2CC(C)(CN2S(=O)(=O)c2ccc(C(=O)Nc3cccc(S(=O)(=O)N4CCOCC4)c3)cc2)C1 (configuration not stated)	none
O=C(CN1C(=O)NC2(CCCCC2)C1=O)N1CCN(S(=O)(=O)c2ccccc2)CC1	MrgX1 antagonist -5.5 | MrgX1 ant reconf inactive | HEK293 Ca flux inactive | HEK293 Ca counter inactive | HEK293 Ca cntr2 inactive
CC(=O)Nc1ccc(S(=O)(=O)Nc2ccc(S(=O)(=O)N3CCCC3)cc2)cc1	none
CCOC(=O)c1csc(NC(=O)CCSc2ccccc2)n1	MrgX1 antagonist -5.3 | MrgX1 ant reconf inactive | HEK293 Ca flux inactive | HEK293 Ca counter inactive | HEK293 Ca cntr2 inactive
COc1ccc2oc(C(=O)OCC(=O)Nc3ccc(N4CCOCC4)cc3)c(C)c2c1	MrgX1 antagonist -8.49 | MrgX1 ant reconf inactive | HEK293 Ca flux inactive | HEK293 Ca counter inactive | HEK293 Ca cntr2 inactive
CCN1CCc2nc(NC(=O)C(c3ccccc3)c3ccccc3)sc2C1	MrgX1 antagonist -5.8 | MrgX1 ant reconf inactive | HEK293 Ca flux inactive | HEK293 Ca counter inactive | HEK293 Ca cntr2 inactive
O=C(Cn1ncn2c(cc3ccccc32)c1=O)NCCc1cccs1	none
CC(C)(C)C(=O)CSc1ncnc2sc3c(c12)CCC3	MrgX1 antagonist -9.7 | MrgX1 ant reconf inactive | HEK293 Ca flux inactive | HEK293 Ca counter inactive | HEK293 Ca cntr2 inactive
